Source: PubChem BioAssay
An excerpt weighted towards active compounds, which were near 5.1% of everything screened.
NF-kB neuron act = activators of NF-kB expression in neurons, primary screen, cell-based, HTS. human neuronal cells, NF-kB reporter expression; hits give high values. AID 1239, 2008. fold change at 12.5 µM. 1.6% of 190,000 active; in the data active = fold change above about 3.3
APP 5'UTR act = activators of APP 5'UTR luciferase reporter, primary screen, SH-SY5Y cells | SH-SY5Y APP 5'UTR luciferase reporter, luminescence; zero percent = DMSO vehicle wells | activation, % at 2 µM | 1% of 190,000 active | AID 1276, 2008;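 active = activation above a set limit, based on mean plus 3 SD of controls, cut at about 140% in these data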
STAT3 act = IL-6 driven STAT3 reporter potentiators, primary screen, U3A cells, luciferase, luminescence, MLSCN library; activation (% of control), % at 5.6 µM; IL-6 STAT3-luciferase reporter; 100% = signal with IL-6 EC80 alone; AID 871, 2007; 0.91% of 190,000 active;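 active = activation above the screen-wide mean of compound activation plus 3 SD, cut at about 130% in these data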;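 also: 0% = background luminescence of wells with medium and substrate only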
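Test system: Human STAT1-deficient U3A cells with stable STAT3-luciferase reporter | Also added: Interleukin-6, 33 ng/mL | Timing: Compound pre-incubation 1 h before IL-6, then 6 h stimulation at 37 °C | Technique: Luciferase reporter luminescence | Read-out: Percent of IL-6-only median luminescence | Benchmarks: IL-6-only wells as 100% reference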
STAT3 blocker = IL-6 driven STAT3 reporter inhibitors, primary screen, U3A cells, luciferase, luminescence, MLSCN library; 0.89% of 190,000 active; inhibition, % at 5.5 µM; IL-6 STAT3-luciferase reporter; host cell line lacks STAT1; AID 862, 2007;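 active = inhibition above the mean inhibition across all screened compounds plus 3 SD, cut at about 44% in these data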;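 also: 0% = DMSO only wells and 100% = 100 µM nifuroxazide control wells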
STAT1 act = STAT1 signaling activators, primary screen, cell-based, HTS, luciferase reporter; AID 932, 2007; 2.6% of 200,000 active; NIH 3T3 STAT1-luciferase reporter, IFN-gamma, luminescence; 100% = IFN-gamma alone, no compound; activation (% of control), % at 5.5 µM;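 active = activation above the screen-wide mean activation plus 3 SD, cut at about 130% in these data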;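 also: raw ratio to IFN-gamma control signal so 100% means no change and 0% no light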
STAT1 inh = STAT1 signaling inhibitors, primary screen, cell-based, HTS, luciferase reporter | inhibition, % at 5.5 µM | NIH 3T3 STAT1-luciferase reporter, IFN-gamma, luminescence | AID 920, 2007 | 0.35% of 200,000 active;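 active = inhibition above a set limit, the mean inhibition across all tested compounds plus 3 SD, cut at about 34% in these data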;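 also: 0% = IFN-gamma with DMSO and 100% = IFN-gamma with 300 µM nifuroxazide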
STAT1 activ conf = STAT1 signaling activators, confirmation, cell-based, HTS, luciferase reporter; shares compounds with STAT1 act; NIH 3T3 STAT1-luciferase reporter, IFN-gamma potentiation, luminescence; 100% = IFN-gamma EC80 alone, no compound; activation (% of control), % at 5.7 µM; 97% of 1,200 active;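 active = activation above a set limit carried over from the earlier primary STAT1 screen, cut at about 140% in these data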;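 also: simple ratio to median IFN-gamma plus DMSO wells so 0% means no light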
NFkB act STAT1ct = NF-kB reporter activators, TNF-alpha stimulated, counter-screen for STAT1 activator project, cell-based, HEK293T, luciferase luminescence | activation (% of control), % at 5.7 µM | 100% = TNF-alpha with vehicle only | AID 1306, 2008 | 43% of 1,200 active | shares compounds with STAT1 act;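 active = activation above the mean of solvent-only control wells plus 3 SD, set per campaign, cut at about 130% in these data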;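 also: TNF-alpha given at a submaximal dose yielding about 80% of full reporter signal; values are well signal over median control so 100% means no change and 0% no light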
STAT3 act STAT1c = STAT3 reporter activation by STAT1 hits, confirmation, counter-screen for STAT1 activator project, U3A cells, luciferase, luminescence | shares compounds with STAT1 act | IL-6; cells lack STAT1; 100 = IL-6 alone, no compound effect | activation (% of control), % at 5.7 µM | 46% of 1,200 active | AID 1316, 2008;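 active = activation above the solvent-only control well mean plus 3 SD, set per plate batch, cut at about 110% in these data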;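 also: 0% = no luminescence and 100% = median IL-6 plus DMSO wells; higher means more STAT3 reporter activation so hits are non-selective activators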
Active calls of the source: *.

Screening CCc1c(C)nc(N)c(C#N)c1-c1ccccc1 returned NF-kB neuron act 1.5, APP 5'UTR act 7, STAT3 act 103, STAT3 blocker -1, STAT1 act 89 and STAT1 inh 12.
For Cc1ccc(CNC(=O)Cc2noc3ccccc23)cc1 the results were NF-kB neuron act 2.8, APP 5'UTR act 104, STAT3 act 78, STAT3 blocker 29, STAT1 act 100 and STAT1 inh -2.
`Clc1ccccc1Nc1nc(-c2cccnc2)cs1` gave NF-kB neuron act 7.8*, APP 5'UTR act 195*, STAT3 act 102, STAT3 blocker 0, STAT1 act 168*, STAT1 inh -77, STAT1 activ conf 226*, NFkB act STAT1ct 134* and STAT3 act STAT1c 111*.
O=C1OCCC1Sc1nc2ccccc2s1 (stereo unspecified) was read as NF-kB neuron act 1.3, APP 5'UTR act -8, STAT3 act 104, STAT3 blocker -2, STAT1 act 106 and STAT1 inh -5.
Screening CCCCCn1c(=O)[nH]c2cc(C(=O)NCc3ccc4c(c3)OCO4)ccc2c1=O returned NF-kB neuron act 1.1, APP 5'UTR act 0, STAT3 act 91, STAT3 blocker 16, STAT1 act 103 and STAT1 inh -4.
Screening COc1ncccc1-c1nnn(-c2ccc(C)cc2)n1 returned NF-kB neuron act 3.7*, APP 5'UTR act 98, STAT1 act 152*, STAT1 inh -54, STAT1 activ conf 205*, NFkB act STAT1ct 141* and STAT3 act STAT1c 117*.
Screening O=C1CCCc2nc3c(cc21)C(O)Oc1c-3ccc2ccccc12 (stereo unspecified) returned NF-kB neuron act 2.2, APP 5'UTR act 157*, STAT3 act 93, STAT3 blocker 18, STAT1 act 186*, STAT1 inh -95, STAT1 activ conf 216*, NFkB act STAT1ct 143* and STAT3 act STAT1c 106.
For Nc1nc(-c2ccc3ccccc3c2)cs1 the results were NF-kB neuron act 6.3*, APP 5'UTR act 72, STAT3 act 89, STAT3 blocker 20, STAT1 act 169*, STAT1 inh -75, STAT1 activ conf 195*, NFkB act STAT1ct 134* and STAT3 act STAT1c 107.
For O=C(NCCC1=CCCCC1)c1ccc([N+](=O)[O-])cc1 the results were NF-kB neuron act 4.8*, APP 5'UTR act 160*, STAT3 act 91, STAT3 blocker 13, STAT1 act 151*, STAT1 inh -57, STAT1 activ conf 189*, NFkB act STAT1ct 118 and STAT3 act STAT1c 160*.
CCC(=O)Nc1nc2ccc3sc(C)nc3c2s1 was read as NF-kB neuron act 1.5, APP 5'UTR act 79, STAT3 act 116, STAT3 blocker -14, STAT1 act 168*, STAT1 inh -79, STAT1 activ conf 189*, NFkB act STAT1ct 121 and STAT3 act STAT1c 143*.
`C=C(C)CN(CC)C(=O)CCc1nnc(CCc2c[nH]c3ccccc23)o1` gave NF-kB neuron act 0.97, APP 5'UTR act -25, STAT3 act 104, STAT3 blocker 7, STAT1 act 99 and STAT1 inh 0.
